# Screening data: PubChem BioAssay, several laboratories
# B2AR ag: beta2AR agonists driving receptor internalization, primary screen, cell-based, FAP fluorogen, flow cytometry. Beta-2 adrenergic receptor (Homo sapiens), P07550. Am2.2-beta2AR cells. response, % (concentration not given with the values). 340,000 tested, 0.43% active;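 active = response above a set limit, near 3 SD of response in nonfluorescent compounds, cut at about 42% in these data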
# CHOP UPR activ: activators of apoptotic CHOP UPR arm, primary screen, cell-based, CHO-CHOP luciferase reporter, luminescence, uHTS | UPR activation; percent of tunicamycin response over DMSO baseline | activation, % at 10 µM | 330,000 tested, 0.34% active | AID 449763, 2010;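 active = at 10 µM dose, activation of 40% or more, normalized to positive control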;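 note: 100% = tunicamycin at 10 µg/mL and 0% = DMSO alone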
#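 measured by = luciferase luminescence | assay system = CHO-CHOP cells, stable luciferase reporter of PERK-eIF2a-CHOP signalling | amount = 500 reporter cells seeded per well | timing = 6 h compound exposure at 37 °C after overnight seeding | controls = positive tunicamycin 10 µg/mL, negative DMSO alone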
# XBP1 UPR activ: activators of adaptive XBP1 UPR arm, primary screen, cell-based, CHO-XBP1 luciferase reporter, luminescence, uHTS; IRE1-XBP1 UPR activation; percent of tunicamycin response, DMSO as zero; activation, % at 20 µM; 330,000 tested, 0.33% active;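 active = versus positive control, 20 µM dose yields 30% or more activation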;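 note: 100% = tunicamycin at 10 µg/mL and 0% = DMSO only wells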
#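 Assay system: IRE1-XBP1 luciferase reporter CHO line. Input: 1000 cells/well. Buffer or medium: F12 with 10% serum. Doses: 20 µM, 1% DMSO. Times: overnight seeding at 37 °C, 6 h compound treatment at 37 °C. Technique: Steady-Glo luciferase glow luminescence, 10 min after reagent addition.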
# Mdm2 ligase inh: MDM2-luciferase reporter signal enhancers, primary screen, MDM2 E3 ligase inhibitor project, cell-based, luminescence, 1536-well | cell-based MDM2 ubiquitination luciferase reporter, 2 h; 0 = plate control, 100 = twice control, blank-subtracted | signal enhancement, % at 5 µM | 210,000 tested, 0.11% active;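 active = signal enhancement of 30% or more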;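 note: luminescence tracks abundance of the self-degrading MDM2-luciferase fusion protein; higher signal means inhibition of MDM2 E3 ligase activity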
#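 Test system: stable mammalian line carrying autodegrading MDM2–luciferase fusion reporter; quantity: 2000 cells in each well; times: 4 h cell settling then 2 h compound exposure, 37 °C; detection: luminescence with SteadyLite reagent, 15 min at room temperature; evaluation: percent signal gain over controls, blank-subtracted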
# Mdm2-MdmX inh: inhibitors of human Mdm2-MdmX association, primary screen, cell-based, luminescence, split luciferase, SaOS-2, uHTS | SaOS-2 split-luciferase Mdm2/MdmX complementation | inhibition, % at 8 µM | 330,000 tested, 3% active;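 active = inhibition of at least 50% at 8 µM in the primary screen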
# Target sequence (O15151 whole entry, looked up): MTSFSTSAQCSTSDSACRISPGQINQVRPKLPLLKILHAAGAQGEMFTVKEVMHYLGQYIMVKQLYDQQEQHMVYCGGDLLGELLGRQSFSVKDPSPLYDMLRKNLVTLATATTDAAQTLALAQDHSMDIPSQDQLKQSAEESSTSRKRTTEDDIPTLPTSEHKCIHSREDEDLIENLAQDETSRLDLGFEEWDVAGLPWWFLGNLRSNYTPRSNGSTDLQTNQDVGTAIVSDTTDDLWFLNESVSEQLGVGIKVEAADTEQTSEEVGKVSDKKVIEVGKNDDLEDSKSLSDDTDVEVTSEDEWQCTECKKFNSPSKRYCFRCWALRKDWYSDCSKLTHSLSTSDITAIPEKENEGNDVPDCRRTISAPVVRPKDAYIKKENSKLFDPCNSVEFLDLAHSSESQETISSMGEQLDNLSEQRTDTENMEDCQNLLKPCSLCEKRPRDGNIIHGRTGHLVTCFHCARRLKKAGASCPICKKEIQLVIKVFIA
# Target sequence (Q00987 whole entry, looked up): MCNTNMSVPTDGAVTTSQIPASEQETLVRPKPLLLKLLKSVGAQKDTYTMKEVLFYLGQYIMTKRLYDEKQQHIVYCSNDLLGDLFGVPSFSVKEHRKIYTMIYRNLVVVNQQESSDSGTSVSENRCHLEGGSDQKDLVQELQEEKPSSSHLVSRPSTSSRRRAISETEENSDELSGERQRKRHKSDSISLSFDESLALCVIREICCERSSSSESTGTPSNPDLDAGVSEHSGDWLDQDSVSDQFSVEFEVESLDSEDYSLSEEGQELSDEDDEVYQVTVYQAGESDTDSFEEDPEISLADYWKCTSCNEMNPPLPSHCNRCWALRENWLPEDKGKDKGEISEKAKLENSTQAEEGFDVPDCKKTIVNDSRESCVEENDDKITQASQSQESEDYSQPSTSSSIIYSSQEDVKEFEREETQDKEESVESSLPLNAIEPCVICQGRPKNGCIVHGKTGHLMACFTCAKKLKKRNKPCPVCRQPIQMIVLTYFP
# Dynein cargo inh: inhibitors of GR-EGFP nuclear translocation, primary screen, dynein cargo transport inhibitor project, imaging, high-content, 3617.4 mouse cells. AID 1381, 2008. z-score, hits read low. test concentration mostly 20 µM; stimulated with dexamethasone, 1 µM; stronger effect = lower value. 220,000 tested, 0.47% active;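 active = plate z-score of nuclear minus cytoplasmic receptor signal below a set negative limit, without overly bright fluorescence or cell loss, cut at about -3.5 in these data, passing the limit was not always enough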;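 note: z-score of nuclear minus cytoplasmic ring GR-EGFP intensity difference per well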
#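 Buffer or medium – tet-free medium with charcoal-stripped serum · Signal – automated 10x imaging of fixed Hoechst-stained cells · Also added – dexamethasone agonist, 1.0 µM final, for 30 min · Incubation – induction 48 h, compound 1 h, agonist 30 min · Read-out – GR-EGFP nuclear translocation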
# Mdm2-MdmX conf: Mdm2-MdmX complex disruptors, retested hits, confirmation, luminescence, single concentration. 10,000 tested, 55% active. shares compounds with Mdm2-MdmX inh. Mdm2-MdmX binding, luminescent assay. inhibition, % at 8 µM; in the data active = inhibition above about 40%
# Full FLuc ctr: full-length luciferase signal inhibition, confirmation, counter-screen for Mdm2/MdmX interaction inhibitor project, cell-based, single concentration, SaOS-2 | shares compounds with Mdm2-MdmX inh | SaOS-2 full-length luciferase counterscreen, luminescence | inhibition, % at 8 µM | 6,200 tested, 77% active;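 active = mean inhibition at 8 µM reaching about 37%, which flags the compound as non-specific, limit read from the data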;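 note: p53-null SaOS-2 cells with luciferase driven by a doxycycline-inducible promoter; compound on cells about two nights before reading with doxycycline added after day one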
# * = called active by the depositor; / = not tested or not shown. Sampled rows, rich in hits. Any-hit rate of the full collection: about 3.7%.
SMILES,B2AR ag,CHOP UPR activ,XBP1 UPR activ,Mdm2 ligase inh,Mdm2-MdmX inh,Dynein cargo inh,Mdm2-MdmX conf,others
CC(=O)c1ccc(N/N=C(/C(N)=O)C2=NC(C)(C)Cc3ccccc32)cc1,10,0,1,-12,63*,0.11,39,Full FLuc ctr=63*
COC1(OC)C(/C=C/c2ccc(C)cc2)C(C#N)(C#N)C1(OC)OC (centres undefined),27,0,-1,/,85*,-0.84,43*,Full FLuc ctr=35
Cc1ccc(C=NNc2nc3c([nH]2)c(=O)n(C)c(=O)n3C)cc1,8,/,/,/,/,/,/,
Cc1cc(NC(=O)Nc2ccccc2[N+](=O)[O-])n(C)n1,-1,2,1,/,-20,/,/,
Cc1noc(C)c1S(=O)(=O)N(C)C[C@H]1Oc2ccc(NC(=O)CCC(F)(F)F)cc2C(=O)N([C@H](C)CO)C[C@@H]1C,1,1,-6,/,-2,/,/,
CCCCn1c(NC(=O)c2ccccc2)c(C#N)c2nc3ccccc3nc21,-21,/,/,-14,/,0.68,/,
Cc1ccc(C2(C(=O)N3CCC(n4nc(-c5ccccc5)oc4=O)CC3)CC2)cc1,-5,0,-1,/,16,/,/,
Fc1cc(NC(=S)NCc2ccc(CNC(=S)Nc3ccc(Cl)c(F)c3)cc2)ccc1Cl,3,6,-1,/,50*,0.63,5,
Cc1cccc(C(=O)NCCc2ccccc2)c1,-2,13,-3,/,-83,/,/,
CN(C(=O)CSc1nc2ccccc2c(=O)n1-c1ccccc1Cl)C1CCS(=O)(=O)C1 (centres undefined),-2,0,-1,/,11,/,/,
FC(F)Sc1ccc(NC(=S)NC2CCCCC2)cc1,1,2,3,12,-75,0.27,/,
N#C/C(C(=O)NCc1ccccc1)=C1/N=C(NC(=O)c2ccco2)c2ccccc21,7,0,3,1,65*,-0.48,10,
Cc1cccc(-n2cnc3c(c2=O)c2nc4ccccc4nc2n3Cc2ccco2)c1,9,2,-1,/,54*,/,26,
COc1cccc(CNC(=O)Cn2ncn3cccc3c2=O)c1OC,-16,2,1,/,12,/,/,
COc1ccc2cc3c(N)nn(C(=O)c4ccc(F)cc4)c3nc2c1,1,0,-1,-17,82*,-0.53,89*,Full FLuc ctr=47*
COc1ccc(NS(=O)(=O)c2cc(NC(=O)/C=C/c3cccs3)ccc2N2CCOCC2)cc1,-8,0,-3,0,53*,-0.1,30,
COc1ccc(C)cc1N(CC(=O)NC1CCCC1)C(=O)Cn1nnc(-c2ccc(C)o2)n1,-10,2,-1,/,7,/,/,
Cc1cccc(N2CCN(C(=O)c3cn(C)c(=O)c4c3c3ccccc3n4C)CC2)c1C,10,-2,-1,-5,59*,-0.38,45*,Full FLuc ctr=64*
